{"source": "paper PMC7931394", "about": "(ACS Omega, 2021)", "format_in_all_cases": "physicochemical", "key": {"[1]": {"assay": "Scanning electron microscopy of aggregates", "conditions": "0.10 mg/mL aqueous solution incubated at 50 °C for 3 h (Figure S6)", "summary_of_the_method": "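Peptide in water at 0.1 mg/mL was incubated at 50 °C for 3 h, dropped on a cover glass and air-dried at 50 °C. The residue was rinsed gently three times with distilled water and air-dried again. Samples were platinum sputter-coated (5 nm) and imaged at 5.00 kV at 500× and 2000× magnification.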"}, "[2]": {"assay": "Turbidity measurement of temperature-dependent coacervation", "summary_of_the_method": "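Peptides were dissolved in pure water at various concentrations. Turbidity at 400 nm was followed while the temperature was raised or lowered at 0.5 °C/min starting from 5 °C. Each concentration was run at least three times. Tt was taken as the temperature at which turbidity reached half its maximum.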"}, "[3]": {"assay": "Logarithmic fit of Tt against molar peptide concentration", "conditions": "pure water", "summary_of_the_method": "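Tt for each peptide was obtained by turbidity at 400 nm in pure water at several concentrations, measured at least three times per concentration. Tt was plotted against the logarithm of molar peptide concentration and fitted as a logarithmic function. C37 was obtained by logarithmic extrapolation to Tt = 37 °C. The concentration needed at 50 °C was computed from formula (1).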"}}, "note": "Peptide text beside a SMILES is read from it.", "data": [{"smiles": "CC(C)[C@H](NC(=O)CNC(=O)[C@@H]1CCCN1C(=O)[C@H](Cc1ccccc1)NC(=O)CNC(=O)[C@@H](NC(=O)CNC(=O)[C@@H]1CCCN1C(=O)[C@H](Cc1ccccc1)NC(=O)CNC(=O)[C@@H](NC(=O)CNC(=O)[C@@H]1CCCN1C(=O)[C@H](Cc1ccccc1)NC(=O)CNC(=O)[C@@H](NC(=O)CNC(=O)[C@@H]1CCCN1C(=O)[C@H](Cc1ccccc1)NC(=O)CNC(=O)[C@@H](NC(=O)CNC(=O)[C@@H]1CCCN1C(=O)[C@@H](N)Cc1ccccc1)C(C)C)C(C)C)C(C)C)C(C)C)C(=O)NCC(N)=O", "note": "[F5, H-(FPGVG)5-NH2] (H-FPGVGFPGVGFPGVGFPGVGFPGVG-NH2)", "values": [{"measurement": "morphology by SEM", "setting": "[1]", "value": "spherical structures were not formed"}, {"measurement": "peptide concentration at which coacervation is exhibited / required", "setting": "[2]; pure water, turbidity at 400 nm, 0.5 °C/min from 5 °C", "value": "at least 20 mg/mL"}, {"measurement": "concentration required to show coacervation at 50 °C", "setting": "[3]; calculated with formula (1)", "value": "at least 8.09 mM"}, {"measurement": "C37 (peptide concentration to attain Tt at 37 °C)", "setting": "[3]; logarithmic extrapolation of the Tt vs peptide concentration graph", "value": 11.7, "unit": "mM"}]}, {"smiles": "CC(C)[C@H](NC(=O)CNC(=O)[C@@H]1CCCN1C(=O)[C@H](Cc1ccccc1)NC(=O)CNC(=O)[C@@H](NC(=O)CNC(=O)[C@@H]1CCCN1C(=O)[C@H](Cc1ccccc1)NC(=O)CNC(=O)[C@@H](NC(=O)CNC(=O)[C@@H]1CCCN1C(=O)[C@@H](N)Cc1ccccc1)C(C)C)C(C)C)C(=O)NCC(N)=O", "note": "[F3, H-(FPGVG)3-NH2] (H-FPGVGFPGVGFPGVG-NH2)", "values": [{"measurement": "coacervation (turbidity change on heating)", "setting": "[2]; peptide 20–50 mg/mL in pure water, turbidity at 400 nm (Figure S2)", "value": "no coacervation"}]}]}
